Here are results for 48 sequences from the EternaBench riboswitch data.

As a reminder, the apparent Kd is a dissociation constant that holds for the conditions of the assay.

In the series the test system is MS2 coat protein. Kind of series: apparent Kd, MS2 coat protein; higher = weaker binding; RNA-MaP array; FMN 200 µM where present. Put shortly: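 The titrant was SNAP-549-labelled MS2 coat protein, run from 0.7 or 1.5 nM in doubling steps to 3 µM. It was applied to designs transcribed by stalled E. coli RNA polymerase on Illumina sequencing-chip clusters, without ligand first and then with constant ligand, in 100 mM Tris-HCl pH 7.5, 80 mM KCl, 4 mM MgCl2, BSA, DTT, yeast tRNA and Tween-20. The apparent Kd is the median of filtered per-cluster binding-curve fits, with green signal normalised to red-channel RNA signal and control-cluster median Fmax.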

[1] abbreviates: designed as: OFF switch for flavin mononucleotide, no ligand.
Where [2] appears, read: ligand present: flavin mononucleotide, designed as: OFF switch for flavin mononucleotide.
Where [3] appears, read: designed as: ON switch for flavin mononucleotide, no ligand.
[4] abbreviates: ligand present: flavin mononucleotide, designed as: ON switch for flavin mononucleotide.

“AAAUUUAACGAAGGAUAUGGAUACAUGAGGAUCACCCAUGUAUAUUUUGUGAUCUUGUAAAAGUACCAGAAGGUCGUAUACAUA”: the “apparent Kd” value is, setting by setting: under setting [1], 85.7 nM; under setting [2], 208 nM.
In the same order, the values of “AAGAGUGCAGGAUAUACUUGUUAGGACGGUUGGAUGGUUUGACAUGAGGAUCACCCAUGUAGAAGGGCAGAGAG” are 67.7 nM and 67.8 nM.
For “CAGCGAAAGUAGAAGGCAGUACUGAUACAGUACUGAGGAUAUACAUGAGGAUCACCCAUGUACUUCAGCUGGAAAUAAAUAAAA” the same measures were 5.59 nM and 6.32 nM.
Take “GGUCUGACAUAAGGAUAUGCUCAGGAAUACUGAGCAGAAGGUAUGUGAAAACAUGAGGAUCACCCAUGUGAUCAAUACAGACCA”: the “apparent Kd” value is, setting by setting: under setting [3], 18 nM; under setting [4], 20.9 nM.
Take “CCAUGUUAGCAGGAUAUGCAAUAAAUCUUUUAAGCAGAAGGGCUUACAUGAGGAUCACCCAUGUAUAAAGUCAA”: the “apparent Kd” value is, setting by setting: under setting [1], 19.8 nM; under setting [2], 45.6 nM.
Turning to “UUUACAUGAGGAUCACCCAUGUUUAGAAAGAUUGGUUUAGGUGAGGAUAUACAUGAUAAUGAAUUGUAGAAGGCACUGGGUACA”, the “apparent Kd” value by setting is: under setting [3], 30.1 nM; under setting [4], 24 nM.
As to “GCUGUCGCAUGAGGAUAUGGACUGCUUUGCAGUCCAGAAGGCAUGUCAAUAGACAUGAGGAUCACCCAUGUAGUUAAGACAGCA”, the “apparent Kd” value is, setting by setting: under setting [3], 704 nM; under setting [4], 42.4 nM.
For “UUUUAGAGAGGAUAUAUAAAGUGAAACAUGAGGAUCACCCAUGUAAUUUUAUGGAUGUAAAUAGAAGGCUCAUUUA”, the “apparent Kd” value reads like this: under setting [1], 33.3 nM; under setting [2], 28.6 nM.
As for “UAAAUCUUGUAAGGAUAUACACGAGAUUCAAGUGUAGAAGGUACUUACAUGAGGAUCACCCAUGUAUACAUGGAUAAUAUAUAU”, the “apparent Kd” value came to 206 nM under setting [3] and 32.2 nM under setting [4].
Turning to “GCCUUAUCGGUCAGGAUAUACACCCGUCACUUCUUGUAGAAGGGACAUGAGGAUCACCCAUGUACAUUACAUUG”, the “apparent Kd” value turned out to be 313 nM under setting [1] and 177 nM under setting [2].
In the case of “GCAGCAUCUGCAGGAUAUCAGCACGUGUAGUGCUGAGAAGGGCACAUGAGGAUCACCCAUGUGAUCAAUUAAUAUAGAUGCUGC”, the “apparent Kd” value worked out at 5.78 nM under setting [1] and 15.8 nM under setting [2].
Take “UGUCGGAGCAGAGGAUAUUACAUGAGGAUCACCCAUGUAUGAACCAAUAGCUGGAAACAGCAAUGUAAGAAGGCAGCUCCGACA”: the “apparent Kd” value is 5.11 nM under setting [1] and 8.82 nM under setting [2].
“AACAAGAGGAUCACCCAUGUAACAUGAGGAUCACCCAUGUUCAAGGAUAUGUACAUGAUACAUGUACAGAAGGUGAAUUGGACU”: the “apparent Kd” value is, setting by setting: under setting [1], 21 nM; under setting [2], 36.2 nM.
As for “UGCUACAUGAGGAUCACCCAUGUAAUGUGGGAAUCGUUAGGACAGGAUAUGAUUGUAUUGUUUUUUCAGAAGGGUCAUUACUUU”, the “apparent Kd” value is, setting by setting: under setting [1], 302 nM; under setting [2], 303 nM.
As to “GACAUACAUGAGGAUCACCCAUGUUCAGGCGGACAAGGAUAUGUGUGGAAACCAUACUAUACAGAAGGUGUCUGUC”, the “apparent Kd” value reads like this: under setting [3], 24.8 nM; under setting [4], 17.3 nM.
For “CUGGUUGUCGUAGGAUAUGUAGGAUAUUCCUACAUGAGGAUCACCCAUGUUCGCAUGGAAGAAGGACAGAAGGACGAUGACCAG”, the “apparent Kd” value runs as follows: under setting [3], 621 nM; under setting [4], 24.9 nM.
As to “AUCCAGCGAGGAUAUACUUUGAUUUUUUCGUUUUGUCUCGAACAUGAGGAUCACCCAUGUAGAAGGUGCUUCAC”, the “apparent Kd” value reads like this: under setting [1], 67.1 nM; under setting [2], 59.8 nM.
Regarding “UCAUAUAUACAAGGAUAUCAAUGAUUUAUAGAUCCUACAUGAGGAUCACCCAUGUUUUUAUAUUUUGAGAAGGUGUAGUGUCUU”, the “apparent Kd” value reads like this: under setting [3], 214 nM; under setting [4], 333 nM.
Turning to “UUAUGGCUAGGAUAUGCACGUGCAUGUUCAAGUCAAAGAAGACAUGAGGAUCACCCAUGUAGAAGGAGCGGUAC”, the “apparent Kd” value by setting is: under setting [1], 37.8 nM; under setting [2], 24.2 nM.
In the case of “UUUUGACAUGAGGAUCACCCAUGUGAGGAUAUGGAGCGCGACCGCGCGGUCGCGUACACCAGAAGGCGCAGGAA”, the “apparent Kd” value runs as follows: under setting [1], 40.3 nM; under setting [2], 70.8 nM.
On to “AUGCUAUACGAAGGAUAUGGUUACAUGAGGAUCACCCAUGUAUUUUUUGUGAUCUUGUUUAAGUUCCAGAAGGUCGUAUAGCUA”, for which the “apparent Kd” value reads like this: under setting [1], 486 nM; under setting [2], 617 nM.
For “GAUUCACAUGAGGAUCACCCAUGUCGUUUAAUGGGAGGAUAUACGUGGACCGUAGUCCGCGUAGAAGGCCUAAUUG”, the “apparent Kd” value runs as follows: under setting [3], 95.1 nM; under setting [4], 25.6 nM.
As to “UGUCGGAGCAGAGGAUAUACAUGAGGAUCACCCAUGUAAUAAAGUGAAGCCUGGACACAGGCAAUGUAGAAGGCUGCUCCGACA”, the “apparent Kd” value worked out at 12.7 nM under setting [1] and 87.9 nM under setting [2].
For the sequence “AUCAGCUCGUGAGGAUAUACGUCACUGCGUCAGCAGUGUGGUAAGAUCACAUGAGGAUCACCCAUGUAGAAGGGACGAGCUGAU”, the “apparent Kd” value runs as follows: under setting [1], 15.6 nM; under setting [2], 45.9 nM.
Consider “UGAACUUCAGAGAAGGUCGAACGGCAACGGUUCGAAGGAUAUCUGGAAACAUGAGGAUCACCCAUGUAACCGGGUGGAUGUCCU”, for which the “apparent Kd” value runs as follows: under setting [1], 58.9 nM; under setting [2], 291 nM.
Regarding “AGUUAAUAUCGAGGAUAUGUCUAGACACAUGAGGAUCACCCAUGUAUGUGUAUAGAAGGCGAUAUUAACAGCAUGUUACAUGCC”, the “apparent Kd” value under setting [3] came out at 37.2 nM and the “apparent Kd” value under setting [4] amounted to 15.6 nM.
For the sequence “UUAAAUAGUGUGAGGAUAUGCUGGUCCUUGGAUCAGCAGAAGGCACAUGAGGAUCACCCAUGUAGUUAAUUUUA”, the “apparent Kd” value is 39.9 nM under setting [1] and 253 nM under setting [2].
On to “GUAAUACAUGAGGAUCACCCAUGUAAGGAUAUGCUAGCGGUCGGCUGACUGACUGCUAGCAGAAGGUACAUGAU”, for which the “apparent Kd” value by setting is: under setting [1], 85.1 nM; under setting [2], 128 nM.
Turning to “AACACGCUAACAAGCGACAUGAGGAUCACCCAUGUAAGGACACAGGAUAUCCGGAGUCAUAGGCCGGAGAAGGGUGAUCCUACC”, the “apparent Kd” value was found to be 33.4 nM under setting [3] and 19.7 nM under setting [4].
For “AGUUAAUAUCGAGGAUAUCCUCUACCACAUGAGGAUCACCCAUGUAUGCAUGGAGAAGGCGAUAUUAACAGCAUGUUACAUGCA”, the “apparent Kd” value under setting [3] is 157 nM and the “apparent Kd” value under setting [4] was determined as 8.62 nM.
In the same order, the values of “GACUUGCGCACAGGAUAUCCACGUAGCGGACGUGGAGAAGGGUGACAUGAGGAUCACCCAUGUACGUAAGUCUGGAUCACUUCC” are 48.3 nM and 21.8 nM.
Take “AAGACAUGAGGAUCACCCAUGUAAAGACCGGUCGAUCAAUGUGAGGAUAUACGAUAAUUGAUAGGGUAGAAGGCACUGGGUUGA”: the “apparent Kd” value is, setting by setting: under setting [3], 264 nM; under setting [4], 151 nM.
In the case of “GCAUCACAUGAGGAUCACCCAUGUCUUCGGAGUGGAGGAUAUGGUCACUGUAAACAGUGGCCAGAAGGCCGGAUGC”, the “apparent Kd” value runs as follows: under setting [3], 82.6 nM; under setting [4], 94.5 nM.
Take “ACCUCGUCAGGAUAUCCUAUUAAUUGUUUCAUAUUUACGAUGGAGAAGGGACAUGAGGAUCACCCAUGUUGGUC”: the “apparent Kd” value is 35.5 nM under setting [1] and 58 nM under setting [2].
In the case of “GGUGUCGUAUGAGGAUAUGGUCAGCUUUGCUGACCAGAAGGCAUGUCAAUAGACAUGAGGAUCACCCAUGUAGUAAAGACACCA”, the “apparent Kd” value by setting is: under setting [3], 441 nM; under setting [4], 43.4 nM.
With “AGCCGUGUACAGAAGGGCGACAUGAGGAUCACCCAUGUCUCCUUGUUGGUCGUAGGAUAUGUACCGUGGCUCUCUACUGUGGGA”, the “apparent Kd” value under setting [1] was found to be 5.96 nM and the “apparent Kd” value under setting [2] is 7.28 nM.
Turning to “ACAUGAGGAUCACCCAUGUGAAAACAAUGGCUGACACAGAGAUAGGAUAUAUGUGCAUAUCAAACAUAGAAGGGUCAUAACUGG”, the “apparent Kd” value under setting [1] is 50 nM and the “apparent Kd” value under setting [2] came to 50.6 nM.
“GUCAGCUCGUGAGGAUAUACAACACUGCUUCGGUAGUGUAUUAAGAUCACAUGAGGAUCACCCAUGUAGAAGGCACGAGCUGAU”: the “apparent Kd” value runs as follows: under setting [1], 15.1 nM; under setting [2], 268 nM.
Consider “CGGGCGCGAGGAUAUACAUGAGGAUCACCCAUGUAACGGGUUUGAAUCGGGCUUGCGUGUAGAAGGUGUGUUUG”, for which the “apparent Kd” value was determined as 86 nM under setting [1] and 73.8 nM under setting [2].
On to “ACUAGAUGAGGAUAUGCACAUUUUAGUGUUCCUCUAGAUUAACAUGAGGAUCACCCAUGUAGAAGGCGUCAUUU”, for which the “apparent Kd” value reads like this: under setting [1], 77 nM; under setting [2], 91.5 nM.
Turning to “CGUAGUUGGUAAGGAUAUCCUACACUAUUCUGACCCGUGCAAGCUACAUGAGGAUCACCCAUGUGGGAGAAGGUGCGUCAACGU”, the “apparent Kd” value is, setting by setting: under setting [1], 10.8 nM; under setting [2], 10.9 nM.
In the same order, the values of “UAAUUUUUGACAGGAUAUCCAUGUACAUGAGGAUCACCCAUGUAAAAGGGUAGCCUCAUCGGGCAGGAGAAGGGUCGAUAGGCG” are 249 nM and 134 nM.
On to “GUUCUGCCUCCUGCCGGAACAUGAGGAUCACCCAUGUUGCCUGAGGAUAUCCUAUGGCUCCCACAGGAGAAGGCAGGCAACAUA”, for which the “apparent Kd” value turned out to be 86.2 nM under setting [1] and 371 nM under setting [2].
Take “CUCUUAGCAGGAUAUACAUUAUCCCAGUCAUGGUCGGCGACACAUGAGGAUCACCCAUGUAGAAGGGCUAUGAG”: the “apparent Kd” value runs as follows: under setting [1], 23.4 nM; under setting [2], 52.8 nM.
Consider “GAUAGAGAGCAGGAUAUCUUGGGUAAGUAUCGUAGAGAAGGGCUCACAUGAGGAUCACCCAUGUGGUCCAAGAU”, for which the “apparent Kd” value came out at 14.2 nM under setting [1] and 32.6 nM under setting [2].
“CUUCAGUGAGGAUAUGGCAUGCGCUGAUAAGCGCUCUCACGCCAGAAGGCACAUGAGGAUCACCCAUGUAAAAC”: the “apparent Kd” value reads like this: under setting [1], 39.1 nM; under setting [2], 152 nM.
As for “GCAGCACAUGAGGAUCACCCAUGUCUUCGGAGUCGAGGAUAUGGUCACUGUAAACAGUGGCCAGAAGGCGAGUUGC”, the “apparent Kd” value is, setting by setting: under setting [3], 31.7 nM; under setting [4], 27.2 nM.
As to “UGCUACAUGAGGAUCACCCAUGUAAUGUGGGAUUCGUUAGGACAGGAUAUGAUUGUAUAGUUUUUUCAGAAGGGUCAUUACUUU”, the “apparent Kd” value under setting [1] turned out to be 69.2 nM and the “apparent Kd” value under setting [2] was 135 nM.
